Hck Nef HTS: inhibitors of Nef-activated human Hck kinase, primary screen, biochemical, Z-Lyte FRET, 384-well, Hck-YEEI | Tyrosine-protein kinase HCK (Homo sapiens), P08631 | Recombinant Hck-YEEI plus Nef, Z-Lyte FRET kinase assay | inhibition, % at 20 µM | 220,000 tested, 0.68% active;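 active = Hck-Nef kinase inhibition above about 50%, limit read from the data; inactive = inhibition below that limit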;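 also: 0% = DMSO with Hck plus Nef and 100% = Hck alone without Nef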
Runt-CBFb FRET: inhibitors of RUNX1 Runt–CBFb binding, primary screen, biochemical, FRET, Cerulean-Runt, Venus-CBFb, uHTS. Cerulean-Runt/Venus-CBFb FRET ratio 530/480, 1 h. 220,000 tested, 0.46% active. Runt-related transcription factor 1 (Homo sapiens) + Core-binding factor subunit beta …. inhibition, % at 20 µM;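 active = inhibition over about 50% at 20 µM in the single-dose screen, limit read from the data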;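 also: 0% = DMSO wells and 100% = excess unlabeled CBFb competitor control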
Target sequence (Q01196 whole entry, looked up): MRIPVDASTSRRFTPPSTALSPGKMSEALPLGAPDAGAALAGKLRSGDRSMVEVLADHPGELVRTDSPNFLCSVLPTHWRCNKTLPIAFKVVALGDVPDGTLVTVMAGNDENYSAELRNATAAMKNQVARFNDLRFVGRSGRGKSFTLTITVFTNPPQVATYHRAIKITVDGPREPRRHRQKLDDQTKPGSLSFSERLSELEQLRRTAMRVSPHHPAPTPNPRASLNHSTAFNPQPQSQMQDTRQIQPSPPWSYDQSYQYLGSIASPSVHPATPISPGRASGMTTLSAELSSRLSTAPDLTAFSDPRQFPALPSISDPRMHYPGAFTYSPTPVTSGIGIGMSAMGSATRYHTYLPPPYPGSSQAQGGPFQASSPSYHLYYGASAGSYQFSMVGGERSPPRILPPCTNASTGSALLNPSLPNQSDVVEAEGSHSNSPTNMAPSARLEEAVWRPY
Target sequence (Q13951 whole entry, looked up): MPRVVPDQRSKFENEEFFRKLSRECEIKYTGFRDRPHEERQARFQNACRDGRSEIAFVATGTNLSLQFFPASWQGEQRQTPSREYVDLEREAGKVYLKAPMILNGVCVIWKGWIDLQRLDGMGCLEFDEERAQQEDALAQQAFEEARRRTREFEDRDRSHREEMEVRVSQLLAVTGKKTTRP
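Measured by: fluorescence energy transfer, 422 nm excitation, 530/480 nm emission; test system: Cerulean-tagged RUNX1 Runt domain (FRET donor) fusion protein; buffer or medium: Tris pH 7.5 buffer with BSA; compound: one dose, 20 µM compound, 1% DMSO; times: two 1 h room-temperature incubations shielded from light; benchmarks: unlabeled CBFb 5 µM, positive control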
Runt-SMMHC FRET: inhibitors of RUNX1 Runt–CBFb-SMMHC binding, primary screen, biochemical, FRET, Cerulean-Runt, Venus-CBFb-SMMHC, uHTS. AID 1434, 2008. Runt-related transcription factor 1 (Homo sapiens) + Core-binding factor subunit beta …. 220,000 tested, 0.74% active. Cerulean-Runt/Venus-CBFb-SMMHC FRET ratio 530/480, 1 h. inhibition, % at 20 µM;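 active = mean inhibition across duplicate retests at 20 µM reaching about 50%, limit read from the data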;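 also: 0% = DMSO wells and 100% = wells with excess untagged CBFb-SMMHC; inhibitors lower the FRET ratio by blocking Runt binding to CBFb-SMMHC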
RanGTP-Imp inh: inhibitors of RanGTP-importin-beta interaction, primary screen, biochemical, FRET, CFP-Ran, YFP-importin-beta, homogeneous | cell-free CFP-Ran/YFP-importin-beta FRET ratio | inhibition, % (no concentration beside the values) | Ran GTPase (GTP-bound) - importin-beta complex | 300,000 tested, 1.1% active;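 active = more than half of the replicate wells show a fall in the fluorescence ratio signal beyond about 16%, limit read from the data, passing the limit was not always enough; inconclusive = exactly half of the replicate wells pass the set limit; inactive = fewer than half of replicates pass the limit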;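 also: 0% = DMSO wells and 100% = Ran loaded with GDP instead of GTP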
* hit, by the source's call; ? = inconclusive; . = no result given. This is a sample that favours compounds with a hit; in the whole collection about 1.8% have one here.

SMILES | Hck Nef HTS | Runt-CBFb FRET | Runt-SMMHC FRET | RanGTP-Imp inh
O=C(Nc1ccc(NC(=O)c2cccs2)cc1)c1cccs1 | . | . | . | -0.2
CC(OC(=O)c1cc2c(ccc3ccccc32)oc1=O)c1nc2ccccc2s1 (configuration not stated) | 4.8 | 39.2 | 92.8* | 49.1*
CCOC(=O)N1CCN(C(=O)c2c[nH]c3ccc(S(=O)(=O)N(C)c4ccc(OCC)cc4)cc3c2=O)CC1 | . | . | . | -3.2
Cc1cc(OCC(O)CN2CCc3ccccc3C2)ccc1Cl (configuration not stated) | . | . | . | -9.6
CCOc1ccc(NC(=O)NC2CCS(=O)(=O)C2)cc1 (configuration not stated) | . | . | . | 5.8
CCC(CO)(CO)N(CC(=O)Nc1ccc(OC)cc1)CC(=O)Nc1ccc(OC)cc1 | . | . | . | 28.2*
O=C(O)CCC(=O)N1CCN(c2nc(-c3ccccc3)c3cc(Br)ccc3n2)CC1 | . | . | . | 27.9*
O=C(NCC1CCCO1)c1ccc(-c2ccccc2Cl)o1 (configuration not stated) | . | . | . | 4.5
Cn1c(/C(C#N)=C/c2ccc(O)cc2)nc2ccccc21 | -16.9 | 12.7 | -2.8 | 28.2*
COc1ccc(CNC(=O)c2cc3c(=O)n4ccccc4nc3n(Cc3cccnc3)c2=N)cc1 | 7.2 | 71.6* | 150.1* | 71.9*
CCn1nc(NS(=O)(=O)c2ccc(NC(C)=O)cc2)c2cc3cccc(C)c3nc21 | . | . | . | 5.2
COc1cccc(N(C(=O)c2sc(C)nc2C)C(C(=O)NCC2CCCO2)c2ccccc2)c1 (configuration not stated) | . | . | . | -0.8
O=C(NCc1ccccc1)C(c1ccc(Cl)cc1)N(C(=O)c1csnn1)C1CC1 (configuration not stated) | . | . | . | -3.0
O=C1C2CC=CCC2C(=O)N1c1ncn[nH]1 (configuration not stated) | 8.8 | 0.3 | -7.5 | 39.0*
O=C(CN1C(=O)/C(=C\C=C\c2ccccc2)SC1=S)Nc1ccc(F)cc1 | 4.2 | 0.3 | -6.7 | -28.4
COc1ccc(/C=N/N2CCOCC2)cc1Cn1cc([N+](=O)[O-])cn1 | 13.9 | -0.5 | -0.9 | -4.3
Cc1c(CC(=O)O)c(=O)oc2c(C)c3occ(-c4ccccc4)c3cc12 | . | . | . | 19.3*
COc1ccc(-c2csc3nc(C)nc(N4CCN(c5ccc(C(C)=O)cc5)CC4)c23)cc1OC | -2.6 | -6.7 | -2.5 | 3.0
Cc1ccc(NC(=O)C2CCCO2)c(Br)c1 (configuration not stated) | . | . | . | 4.6
Cn1c(-c2cc3ccc(OC(=O)C(C)(C)C)cc3oc2=O)nc2ccccc21 | 24.8 | 11.8 | -13.8 | 149.5*
CCN1CCc2nc(SCC(=O)Nc3ccc(OC)cc3)c(C#N)cc2C1 | 17.8 | 21.2 | 94.1* | ?
CC(=O)c1cc(-c2ccc(F)cc2)n(CCC(=O)Nc2cccc(C)n2)c1C | 24.8 | 0.8 | -0.5 | 1.5
N=c1oc2ccccc2cc1-c1nc(-c2ccccc2)cs1 | -1.0 | -60.0 | -160.0 | 44.4*
O=C(NC(=S)Nc1cccc(S(=O)(=O)NC2=NCCC2)c1)c1cc(-c2ccco2)nc2ccccc12 | 26.8 | -9.4 | -5.8 | -2.1
CCn1nc(NC(=O)COC)c2cc3cccc(C)c3nc21 | . | . | . | 43.8*
SMILES | Hck Nef HTS | Runt-CBFb FRET | Runt-SMMHC FRET | RanGTP-Imp inh
COCCNC(=O)/C(C#N)=C/c1c(N2CCN(c3ccccc3)CC2)nc2ccccn2c1=O | . | . | . | 5.4
Cc1nc2c(C)cccn2c(=O)c1NC(=O)c1cccs1 | . | . | . | 3.6
CC1CN(c2nc3ccccn3c(=O)c2/C=C(\C#N)C(N)=O)CC(C)O1 (configuration not stated) | 8.1 | 93.8* | 7.9 | -1.4
CC(=O)N(C)c1nc(N)n(-c2ccccc2)n1 | 18.5 | -2.9 | -10.2 | 3.1
CC(C)CC(C(=O)O)N1C(=O)C2C3CC(C2C1=O)C1C(c2ccccc2)c2sc(=O)[nH]c2SC31 (configuration not stated) | 4.4 | 12.9 | 29.3 | 100.3*
CCOc1ccc(C2N(c3ccc(F)cc3)C(=O)C3CCCN32)cc1OC (configuration not stated) | 7.3 | 1.1 | -0.5 | 21.2*
CS(=O)(=O)c1ccccc1C(=O)Nc1cccc(-c2nc3ccccc3o2)c1 | . | . | . | 2.6

Compound activity: PubChem, several laboratories
